28 compounds from ChEMBL document CHEMBL1139609, “In pursuit of alpha4beta2 nicotinic receptor partial agonists for smoking cessation: carbon analogs of (-)-cytisine” (Bioorg Med Chem Lett, 2005) can be followed below.

In test [1] the target is Neuronal acetylcholine receptor; alpha4/beta2 (Homo sapiens, UniProt P17787+P43681). The test is described as follows: Binding affinity against nicotinic acetylcholine receptor alpha4-beta2 in human HEK293 cells using [3H]- nicotine as radioligand. Type of test: cell-based.
In test [2] the target is Neuronal acetylcholine receptor subunit alpha-7 (Homo sapiens, UniProt P36544). In words: Inhibition of [3H]alpha-bungarotoxin binding to nicotinic acetylcholine receptor alpha7 of IMR32 cells. Type of test: cell-based, IMR-32.
Test [3] has as its target Neuronal acetylcholine receptor; alpha4/beta2 (Rattus norvegicus, UniProt P09483+P12390). In words: Inhibition of [3H]-nicotine binding to nicotinic acetylcholine receptor alpha4-beta2 in rat cortex.
The target in test [4] is Neuronal acetylcholine receptor; alpha3/beta4 (Homo sapiens, UniProt P30926+P32297). The test is described as follows: Inhibition of [3H]epibatidine binding to nicotinic acetylcholine receptor alpha3-beta4 of IMR32 cells. Type of test: cell-based, IMR-32. The gist of the method:
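Displacement of [3H]epibatidine binding in IMR32 cells, taken as the α3β4 nAChR site.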

Test [5] can be described thus: Inhibition of [3H]alpha-bungarotoxin binding to nicotinic acetylcholine receptor alpha-1-beta-1-delta-gamma of electroplax. Also noted: species or system pisces.

Sequence of Neuronal acetylcholine receptor; alpha3/beta4 (P30926 whole entry): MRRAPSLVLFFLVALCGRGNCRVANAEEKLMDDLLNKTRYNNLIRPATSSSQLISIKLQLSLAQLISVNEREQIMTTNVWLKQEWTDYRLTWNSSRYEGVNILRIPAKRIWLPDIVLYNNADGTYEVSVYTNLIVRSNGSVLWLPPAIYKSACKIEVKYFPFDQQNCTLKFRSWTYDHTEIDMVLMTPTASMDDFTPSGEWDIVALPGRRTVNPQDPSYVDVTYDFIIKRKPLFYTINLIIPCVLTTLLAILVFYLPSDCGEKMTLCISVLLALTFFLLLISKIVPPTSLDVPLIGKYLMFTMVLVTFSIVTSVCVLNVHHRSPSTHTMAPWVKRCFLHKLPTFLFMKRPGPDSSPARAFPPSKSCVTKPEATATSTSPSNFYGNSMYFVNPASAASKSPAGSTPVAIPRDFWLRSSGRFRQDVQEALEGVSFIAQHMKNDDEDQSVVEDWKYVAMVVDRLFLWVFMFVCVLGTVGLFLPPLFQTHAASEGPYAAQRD
Sequence of Neuronal acetylcholine receptor; alpha3/beta4 (P32297 whole entry): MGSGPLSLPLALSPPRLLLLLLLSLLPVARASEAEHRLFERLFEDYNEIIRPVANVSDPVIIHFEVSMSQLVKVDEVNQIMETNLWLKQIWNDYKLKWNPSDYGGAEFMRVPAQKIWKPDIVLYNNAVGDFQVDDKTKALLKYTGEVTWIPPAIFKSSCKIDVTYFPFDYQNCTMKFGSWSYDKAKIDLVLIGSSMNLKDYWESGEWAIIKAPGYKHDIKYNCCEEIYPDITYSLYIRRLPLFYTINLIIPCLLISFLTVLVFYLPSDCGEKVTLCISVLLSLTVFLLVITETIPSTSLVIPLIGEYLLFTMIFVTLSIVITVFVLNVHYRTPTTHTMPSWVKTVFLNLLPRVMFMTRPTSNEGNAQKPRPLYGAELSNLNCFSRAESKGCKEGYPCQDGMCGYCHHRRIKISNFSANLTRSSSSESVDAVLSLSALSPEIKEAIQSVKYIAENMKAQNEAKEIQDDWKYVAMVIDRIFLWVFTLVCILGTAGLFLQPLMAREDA
Sequence of Neuronal acetylcholine receptor; alpha4/beta2 (Rattus norvegicus, UniProt P09483+P12390) (P09483 whole entry): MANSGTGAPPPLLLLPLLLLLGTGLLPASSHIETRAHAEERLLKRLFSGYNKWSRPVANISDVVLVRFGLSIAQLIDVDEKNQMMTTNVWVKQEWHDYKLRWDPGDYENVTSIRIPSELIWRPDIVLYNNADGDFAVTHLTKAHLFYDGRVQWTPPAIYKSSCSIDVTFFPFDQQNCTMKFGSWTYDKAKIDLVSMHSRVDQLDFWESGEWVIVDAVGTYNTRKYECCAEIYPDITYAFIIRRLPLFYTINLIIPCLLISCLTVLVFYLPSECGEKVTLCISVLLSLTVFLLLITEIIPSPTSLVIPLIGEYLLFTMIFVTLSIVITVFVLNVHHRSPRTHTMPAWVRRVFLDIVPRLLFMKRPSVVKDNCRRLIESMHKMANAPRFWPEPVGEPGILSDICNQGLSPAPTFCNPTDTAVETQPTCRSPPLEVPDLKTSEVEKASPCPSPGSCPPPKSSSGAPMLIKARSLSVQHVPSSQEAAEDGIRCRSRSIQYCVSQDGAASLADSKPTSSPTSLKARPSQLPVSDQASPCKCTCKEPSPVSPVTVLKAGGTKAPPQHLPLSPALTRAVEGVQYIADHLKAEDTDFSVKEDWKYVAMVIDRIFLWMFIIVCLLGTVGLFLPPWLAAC
Sequence of Neuronal acetylcholine receptor; alpha4/beta2 (Rattus norvegicus, UniProt P09483+P12390) (P12390 whole entry): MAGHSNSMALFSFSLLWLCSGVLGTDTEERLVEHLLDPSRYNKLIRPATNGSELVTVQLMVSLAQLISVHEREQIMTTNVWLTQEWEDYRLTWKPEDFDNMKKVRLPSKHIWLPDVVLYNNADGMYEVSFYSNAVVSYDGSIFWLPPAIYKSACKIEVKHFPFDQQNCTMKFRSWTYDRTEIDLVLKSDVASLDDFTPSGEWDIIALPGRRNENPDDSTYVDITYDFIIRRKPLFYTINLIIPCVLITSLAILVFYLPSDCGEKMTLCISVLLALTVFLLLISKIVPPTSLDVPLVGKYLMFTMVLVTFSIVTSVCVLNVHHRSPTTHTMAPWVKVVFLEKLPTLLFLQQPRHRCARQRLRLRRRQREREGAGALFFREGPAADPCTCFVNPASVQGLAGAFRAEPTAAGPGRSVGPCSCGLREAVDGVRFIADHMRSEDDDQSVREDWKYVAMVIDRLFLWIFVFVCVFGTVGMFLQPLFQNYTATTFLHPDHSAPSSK
Sequence of Neuronal acetylcholine receptor subunit alpha-7 (P36544 whole entry): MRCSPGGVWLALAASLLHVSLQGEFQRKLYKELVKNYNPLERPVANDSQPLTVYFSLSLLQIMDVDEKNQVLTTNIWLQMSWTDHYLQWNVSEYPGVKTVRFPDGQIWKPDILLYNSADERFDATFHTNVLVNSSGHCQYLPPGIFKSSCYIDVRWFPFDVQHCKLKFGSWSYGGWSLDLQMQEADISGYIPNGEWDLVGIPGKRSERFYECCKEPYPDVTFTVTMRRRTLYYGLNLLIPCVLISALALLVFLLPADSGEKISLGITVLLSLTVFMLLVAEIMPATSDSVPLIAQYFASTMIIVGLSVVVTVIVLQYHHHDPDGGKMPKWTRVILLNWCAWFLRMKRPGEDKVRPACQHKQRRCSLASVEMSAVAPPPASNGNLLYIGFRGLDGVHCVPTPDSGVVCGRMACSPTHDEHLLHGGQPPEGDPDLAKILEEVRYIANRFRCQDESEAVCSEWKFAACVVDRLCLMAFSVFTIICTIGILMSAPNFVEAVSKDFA
Sequence of Neuronal acetylcholine receptor; alpha4/beta2 (Homo sapiens, UniProt P17787+P43681) (P17787 whole entry): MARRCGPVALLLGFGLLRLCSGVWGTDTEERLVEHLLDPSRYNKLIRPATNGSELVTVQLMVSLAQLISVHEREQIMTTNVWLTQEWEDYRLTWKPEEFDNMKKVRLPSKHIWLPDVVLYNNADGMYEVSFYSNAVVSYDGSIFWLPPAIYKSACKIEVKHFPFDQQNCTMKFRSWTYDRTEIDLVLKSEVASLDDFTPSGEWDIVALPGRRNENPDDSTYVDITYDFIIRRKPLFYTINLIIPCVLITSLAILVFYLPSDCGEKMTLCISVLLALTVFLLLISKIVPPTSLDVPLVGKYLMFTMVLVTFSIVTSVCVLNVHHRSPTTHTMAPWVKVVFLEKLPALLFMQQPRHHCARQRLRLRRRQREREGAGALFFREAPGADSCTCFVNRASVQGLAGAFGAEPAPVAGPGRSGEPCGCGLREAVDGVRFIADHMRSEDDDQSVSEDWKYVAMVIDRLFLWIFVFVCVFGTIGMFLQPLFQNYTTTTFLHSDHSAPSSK
Sequence of Neuronal acetylcholine receptor; alpha4/beta2 (Homo sapiens, UniProt P17787+P43681) (P43681 whole entry): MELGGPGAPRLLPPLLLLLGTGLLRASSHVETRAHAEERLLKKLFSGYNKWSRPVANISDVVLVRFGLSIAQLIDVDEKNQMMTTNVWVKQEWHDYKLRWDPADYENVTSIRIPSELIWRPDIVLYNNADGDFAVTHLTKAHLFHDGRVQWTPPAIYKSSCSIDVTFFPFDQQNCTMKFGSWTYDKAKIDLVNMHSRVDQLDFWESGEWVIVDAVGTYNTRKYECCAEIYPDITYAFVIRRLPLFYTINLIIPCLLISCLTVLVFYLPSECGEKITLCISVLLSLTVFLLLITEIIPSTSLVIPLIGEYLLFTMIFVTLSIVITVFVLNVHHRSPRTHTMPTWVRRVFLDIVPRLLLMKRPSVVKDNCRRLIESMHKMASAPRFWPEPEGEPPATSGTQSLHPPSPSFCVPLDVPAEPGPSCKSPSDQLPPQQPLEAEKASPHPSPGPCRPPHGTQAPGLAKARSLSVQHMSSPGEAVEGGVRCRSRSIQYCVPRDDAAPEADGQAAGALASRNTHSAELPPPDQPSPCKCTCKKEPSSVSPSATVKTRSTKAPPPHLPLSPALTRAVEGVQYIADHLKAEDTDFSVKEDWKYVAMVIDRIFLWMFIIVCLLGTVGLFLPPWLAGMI

Turning to `FC(F)Oc1ccc2c(c1)CC1CNCC2C1` (stereo unspecified), the Ki (in general, the dissociation constant of the complex between target and ligand, obtained from inhibition or displacement) in test [1] is 0.007 µM; in test [2], 1.7 µM. On to `Oc1cccc2c1CC1CNCC2C1` (stereo unspecified), for which, in test [1], the Ki was 0.0029 µM. `c1ccc2c(c1)CC1CNCC2C1` (stereo unspecified): the values for the inhibition constant Ki in test [1] and in test [3] were 0.034 µM and 0.065 µM, respectively. Compound `CC(C)(O)c1ccc2c(c1)CC1CNCC2C1` (stereo unspecified) showed a Ki in test [1] of 0.264 µM. The same measure, in the same setting: then `O=[N+]([O-])c1cccc2c1C1CNCC(C2)C1` (stereo unspecified), with 0.014 µM; and `O=c1oc2ccc3c(c2o1)CC1CNCC3C1` (stereo unspecified), with above 0.5 µM.

Consider `O=[N+]([O-])c1ccc2c(c1)C1CNCC(C2)C1` (stereo unspecified), for which the Ki was 0.0065 µM in test [1] and 0.98 µM in test [4].

`FC(F)(F)c1ccc(-c2ccc3c(c2)CC2CNCC3C2)cc1` (stereo unspecified) gave a Ki in test [1] of 0.2 µM. On the same count and under the same terms, then `COc1ccc2c(c1O)CC1CNCC2C1` (stereo unspecified), with 0.013 µM; and `Oc1ccc2c(c1)CC1CNCC2C1` (stereo unspecified), with 0.09 µM. Same read-out and setting: then `CCOc1ccc2c(c1)CC1CNCC2C1` (stereo unspecified), with 0.013 µM. For `COc1ccc2c(c1)CC1CNCC2C1` (stereo unspecified), the inhibition constant (Ki) in test [1] was found to be 0.0014 µM; in test [2], 2.4 µM; in test [3], 0.0032 µM; in test [4] it was 0.81 µM. As to `O=c1cccc2n1C[C@@H]1CNC[C@H]2C1` [CYTISINICLINE], the values for the inhibition constant Ki in test [1], in test [2] and in test [5] were 0.00023 µM, 4.2 µM and 0.25 µM, respectively. `COc1cccc2c1CC1CNCC2C1` (stereo unspecified) registered an inhibitory constant (Ki) in test [1] above 0.5 µM. With `O=[N+]([O-])c1ccc2c(c1)CC1CNCC2C1` (stereo unspecified), the figures for the inhibition constant Ki in test [1] and in test [4] were 0.0049 µM and 0.34 µM, respectively. With `NC(=O)COc1ccc2c(c1)CC1CNCC2C1` (stereo unspecified), the inhibition constant Ki in test [1] was above 0.5 µM. `COc1ccc2c(c1)C1CNCC(C2)C1` (stereo unspecified) gave a Ki in test [3] of 0.09 µM. The same measure, in the same setting: then `Oc1ccc2c(c1)C1CNCC(C2)C1` (stereo unspecified), with 0.075 µM. Turning to `Fc1cccc2c1CC1CNCC2C1` (stereo unspecified), the Ki in test [1] was determined as 0.0065 µM; in test [2] it was 0.83 µM. In the case of `Fc1ccc2c(c1)CC1CNCC2C1` (stereo unspecified), the results for the Ki in test [1], in test [2] and in test [4] were 0.002 µM, 0.35 µM and 0.71 µM, respectively. Compound `c1ccc(-c2ccc3c(c2)CC2CNCC3C2)cc1` (stereo unspecified) returned a Ki in test [1] above 0.5 µM. Same read-out and setting: then `Nc1cccc(-c2ccc3c(c2)CC2CNCC3C2)c1` (stereo unspecified), with above 0.5 µM; and `c1cncc(-c2ccc3c(c2)CC2CNCC3C2)c1` (stereo unspecified), with above 0.5 µM; and `COc1ccc(-c2ccc3c(c2)CC2CNCC3C2)cc1` (stereo unspecified), with 0.37 µM.

`COC(=O)c1ccc2c(c1)CC1CNCC2C1` (stereo unspecified) displayed a Ki in test [1] of 0.034 µM.

As for `c1cc2c(c3c1CC1CNCC3C1)OCO2` (stereo unspecified), the inhibitory constant (Ki) in test [1] turned out to be 0.0057 µM; in test [2], 5.1 µM; in test [5] it was 4.5 µM; in test [4], 1.9 µM. The like results for `Fc1ccc2c(c1F)CC1CNCC2C1` (stereo unspecified) were, in that order, 0.00044 µM, 0.52 µM, 3 µM and 0.81 µM.

On to `CC(C)c1ccc2c(c1)CC1CNCC2C1` (stereo unspecified), for which, in test [1], the Ki came out at 0.072 µM.
